Measurements: ChEMBL document CHEMBL1144382, “Discovery and optimisation of potent, selective, ethanolamine inhibitors of bacterial phenylalanyl tRNA synthetase” (Bioorg Med Chem Lett, 2005)

Legend:
[1] = target: T1, Phenylalanine--tRNA ligase alpha subunit (Staphylococcus aureus, UniProt P68849); assay: Inhibitory concentration against Staphylococcus aureus Phenylalanyl-tRNA synthetase
T1 sequence (P68849 whole entry): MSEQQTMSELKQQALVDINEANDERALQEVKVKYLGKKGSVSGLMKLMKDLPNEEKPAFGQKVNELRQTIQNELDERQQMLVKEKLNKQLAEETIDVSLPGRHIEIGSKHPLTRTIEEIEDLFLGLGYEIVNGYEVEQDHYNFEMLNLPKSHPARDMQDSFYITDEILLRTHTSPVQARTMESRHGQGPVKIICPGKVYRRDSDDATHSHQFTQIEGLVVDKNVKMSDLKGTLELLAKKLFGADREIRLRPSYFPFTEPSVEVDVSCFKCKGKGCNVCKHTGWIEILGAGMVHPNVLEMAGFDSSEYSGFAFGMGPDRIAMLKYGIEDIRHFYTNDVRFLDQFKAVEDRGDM
How it was run: (§1)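 Recombinant bacterial FRS (S. aureus WCUH29 enzyme cloned and overexpressed in E. coli; S. pneumoniae and H. influenzae enzymes overexpressed and purified the same way). IC50 from the full aminoacylation reaction with SPA read-out. Phenylalanine was held at the Km of each enzyme.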

[2] = target: T2, Phenylalanine--tRNA ligase alpha subunit (Streptococcus pneumoniae serotype 4 (strain ATCC BAA-334 / TIGR4), UniProt Q97S36); assay: Inhibitory concentration against Streptococcus pneumoniae Phenylalanyl-tRNA synthetase; how it was run: as §1
T2 sequence (Q97S36 whole entry): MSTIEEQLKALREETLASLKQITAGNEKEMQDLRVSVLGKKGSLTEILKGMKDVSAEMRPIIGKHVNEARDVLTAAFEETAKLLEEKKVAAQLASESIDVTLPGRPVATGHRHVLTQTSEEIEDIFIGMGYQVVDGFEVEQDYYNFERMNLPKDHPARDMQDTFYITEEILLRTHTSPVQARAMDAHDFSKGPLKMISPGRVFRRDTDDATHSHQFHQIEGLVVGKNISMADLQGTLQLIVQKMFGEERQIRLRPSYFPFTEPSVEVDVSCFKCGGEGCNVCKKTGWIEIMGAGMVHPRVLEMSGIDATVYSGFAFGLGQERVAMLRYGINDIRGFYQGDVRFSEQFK

[3] = target: T3, Phenylalanine--tRNA ligase alpha subunit (Haemophilus influenzae (strain ATCC 51907 / DSM 11121 / KW20 / Rd), UniProt P43819); assay: Inhibitory concentration against Haemophilus influenzae Phenylalanyl-tRNA synthetase; how it was run: as §1
[4] = target: T1, Phenylalanine--tRNA ligase alpha subunit; assay: Inhibitory concentration against […] Phenylalanyl-tRNA synthetase
How it was run: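 Recombinant S. aureus WCUH29 FRS, cloned and overexpressed in E. coli, then purified. IC50 measured in the full aminoacylation reaction with SPA readout. Phenylalanine set at the enzyme's Km.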

[5] = target: T3, Phenylalanine--tRNA ligase alpha subunit; assay: Inhibitory concentration against Haemophilus influenzae Phenylalanyl-tRNA synthetase; NI=no inhibition at 300 nM
How it was run: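 Recombinant FRS from the named species, overexpressed in E. coli and purified. IC50 measured in the full aminoacylation reaction with SPA readout. Phenylalanine set at the Km of each enzyme.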

[6] = target: T4, Phenylalanine--tRNA ligase, mitochondrial (Rattus norvegicus, UniProt Q6AYQ3); assay: Inhibitory concentration against Phenylalanyl-tRNA synthetase from rat liver
T4 sequence (Q6AYQ3 whole entry): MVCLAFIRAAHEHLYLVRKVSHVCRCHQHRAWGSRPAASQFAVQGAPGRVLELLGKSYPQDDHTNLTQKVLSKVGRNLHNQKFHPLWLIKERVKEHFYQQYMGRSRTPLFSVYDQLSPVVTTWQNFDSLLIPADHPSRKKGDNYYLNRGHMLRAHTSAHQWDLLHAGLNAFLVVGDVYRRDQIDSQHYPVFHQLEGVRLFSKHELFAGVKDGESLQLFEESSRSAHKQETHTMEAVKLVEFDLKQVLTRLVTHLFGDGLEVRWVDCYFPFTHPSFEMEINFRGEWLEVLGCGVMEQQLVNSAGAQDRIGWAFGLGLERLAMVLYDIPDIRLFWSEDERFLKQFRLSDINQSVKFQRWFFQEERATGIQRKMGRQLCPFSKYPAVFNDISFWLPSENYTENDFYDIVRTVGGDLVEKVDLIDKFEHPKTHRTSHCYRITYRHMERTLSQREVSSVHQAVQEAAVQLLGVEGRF
How it was run: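 Mammalian FRS isolated from rat liver; IC50 determined to assess selectivity against the bacterial enzyme.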

T3 sequence (P43819 whole entry): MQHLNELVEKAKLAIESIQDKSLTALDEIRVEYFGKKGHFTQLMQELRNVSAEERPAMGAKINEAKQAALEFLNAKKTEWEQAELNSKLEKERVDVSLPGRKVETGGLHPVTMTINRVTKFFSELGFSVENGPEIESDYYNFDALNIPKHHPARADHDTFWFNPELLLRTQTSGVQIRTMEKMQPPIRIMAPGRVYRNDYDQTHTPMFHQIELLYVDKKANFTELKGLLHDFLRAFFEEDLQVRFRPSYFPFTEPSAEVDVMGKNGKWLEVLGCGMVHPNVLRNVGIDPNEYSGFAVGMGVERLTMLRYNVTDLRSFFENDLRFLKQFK

IC50 [1] | Structure (SMILES) | also measured
18 nM | C=CCOc1ccccc1CNCC(O)c1cc(Br)cs1 (stereo not given) | 
2500 nM | O=C(O)c1ccccc1CNCC(O)c1cccc(C(F)(F)F)c1 (stereo not given) | 
32 nM | CCNC(=O)COc1ccccc1CNCC(O)c1cc(Br)cs1 (stereo not given) | 
120 nM | CNC(=O)CNC(=O)COc1ccccc1CNCC(O)c1cc(Br)cs1 (stereo not given) | 
50 nM | COc1ccccc1CNCC(O)c1cc(Br)cs1 (stereo not given) | 
83 nM | COc1cccc(C(O)CNCc2ccccc2OCc2ccccc2)c1 (stereo not given) | 
18 nM | OC(CNCc1ccccc1OCCN1CCOCC1)c1cc(Br)cs1 (stereo not given) | 
43 nM | O=C(O)CCCOc1ccccc1CNCC(O)c1cc(Br)cs1 (stereo not given) | 
43 nM | OC(CNCc1ccccc1OCc1ccccn1)c1cc(Br)cs1 (stereo not given) | 
31 nM | OC(CNCc1ccccc1OCc1ccccc1)c1cccc(Cl)c1 (stereo not given) | 
250 nM | O=C1c2ccccc2C(=O)N1CCOc1ccccc1CNCC(O)c1cc(Br)cs1 (stereo not given) | 
110 nM | CN(CCO)C(=O)COc1ccccc1CNCC(O)c1cc(Br)cs1 (stereo not given) | 
8 nM | OCCOc1ccccc1CNCC(O)c1cc(Br)cs1 (stereo not given) | 
> 10000 nM | COc1ccccc1CNCC(O)c1cccc(OCc2ccccc2)c1 (stereo not given) | 
30 nM | CNC(=O)CNC(=O)CCCOc1ccccc1CNCC(O)c1cc(Br)cs1 (stereo not given) | 
22 nM | NCCCCOc1ccccc1CNCC(O)c1cc(Br)cs1 (stereo not given) | 
10 nM | OC(CNCc1ccccc1OCc1ccccc1)c1cc(Br)cs1 (stereo not given) | IC50 [2]: 280 nM; IC50 [3]: 1500 nM
26 nM | CN(CCO)C(=O)CCCOc1ccccc1CNCC(O)c1cc(Br)cs1 (stereo not given) | 
35 nM | COCOc1ccccc1CNCC(O)c1cc(Br)cs1 (stereo not given) | 

IC50 [1] | Structure (SMILES) | also measured
58 nM | O=C(O)CCOc1ccccc1CNCC(O)c1cc(Br)cs1 (stereo not given) | 
18 nM | OC(CNCc1ccccc1OCc1cccnc1)c1cc(Br)cs1 (stereo not given) | 
25 nM | CN(CCO)C(=O)CCOc1ccccc1CNCC(O)c1cc(Br)cs1 (stereo not given) | 
> 1000 nM | OCCOc1ccccc1CNC[C@H](O)c1cc(Br)cs1 | IC50 [2]: > 1000 nM; IC50 [3]: > 1000 nM
3.7 nM | OCCOc1ccccc1CNC[C@@H](O)c1cc(Br)cs1 | IC50 [2]: 190 nM; IC50 [3]: 56 nM
> 10000 nM | OC(CNCc1ccccc1OCc1ccccc1)c1cc(C(F)(F)F)cc(C(F)(F)F)c1 (stereo not given) | 
220 nM | NCCOc1ccccc1CNCC(O)c1cc(Br)cs1 (stereo not given) | 
16 nM | OC(CNCc1ccccc1OCc1ccncc1)c1cc(Br)cs1 (stereo not given) | IC50 [6]: 90000 nM
26 nM | CS(=O)(=O)c1ccc(COc2ccccc2CNCC(O)c2cc(Br)cs2)cc1 (stereo not given) | 
26 nM | OC(CNCc1ccccc1OCc1nc2ccccc2[nH]1)c1cc(Br)cs1 (stereo not given) | IC50 [2]: 250 nM; IC50 [3]: 150 nM
120 nM | OC(CNCc1ccccc1Oc1ccccc1)c1cc(Br)cs1 (stereo not given) | 
50 nM | OC(CNCc1ccccc1OCc1ccccc1)c1cccc(C(F)(F)F)c1 (stereo not given) | 
49 nM | N#CCOc1ccccc1CNCC(O)c1cc(Br)cs1 (stereo not given) | 
42 nM | NC(=O)COc1ccccc1CNCC(O)c1cc(Br)cs1 (stereo not given) | 
570 nM | OCc1cccc(C(O)CNCc2ccccc2OCc2ccccc2)c1 (stereo not given) | 
36 nM | CNC(=O)CNC(=O)CCOc1ccccc1CNCC(O)c1cc(Br)cs1 (stereo not given) | 
32 nM | OC(CNCc1ccccc1OCc1ccccc1)c1cccc(I)c1 (stereo not given) | 
69 nM | O=C1c2ccccc2C(=O)N1CCCCOc1ccccc1CNCC(O)c1cc(Br)cs1 (stereo not given) | 

Structure (SMILES) | IC50 [1] | also measured
C=CCOc1ccccc1CNCC(O)c1cccc(C(F)(F)F)c1 (stereo not given) | 58 nM | 
COc1ccccc1CNCC(O)c1cc(C(F)(F)F)ccc1C(F)(F)F (stereo not given) | > 10000 nM | 
OC(CNCc1ccccc1OC(F)F)c1cccc(C(F)(F)F)c1 (stereo not given) | 260 nM | 
COc1ccccc1CNCC(O)c1ccc(C(F)(F)F)cc1 (stereo not given) | > 10000 nM | 
COc1ccccc1CNCC(O)c1ccccc1C(F)(F)F (stereo not given) | > 10000 nM | 
Oc1ccccc1CNCC(O)c1cccc(C(F)(F)F)c1 (stereo not given) | 100 nM | 
OC(CNCc1ccccc1)c1cccc(C(F)(F)F)c1 (stereo not given) | 160 nM | IC50 [4]: 160 nM; IC50 [5]: No inhibition
COc1ccccc1CNCC(O)c1cccc(C)c1 (stereo not given) | 110 nM | 
COc1ccccc1CNCC(O)c1cccc(C(F)(F)F)c1 (stereo not given) | 160 nM | 
COc1ccccc1CNCC(O)c1cccc(Br)c1 (stereo not given) | 110 nM | 
COc1ccccc1CNCC(O)c1cccc(OC(F)(F)F)c1 (stereo not given) | 190 nM | 
Cc1ccccc1CNCC(O)c1cccc(C(F)(F)F)c1 (stereo not given) | 790 nM | 
